Converted amounts (≈) assume the structure as drawn. “And” between values parts separate entries of the source, which are not always exact repeats. Equal entries are not always repeated. Values belong to the compound of their own block, whether it stands above or below them.
Key:
P. aeruginosa PA108590 [1] = assay: Checkerboard assay with BLs; assay type: cell-based
P. aeruginosa PA86052 [2] = assay: Checkerboard assay with BLs; assay type: cell-based
P. aeruginosa PAO1 [3] = assay: Checkerboard RIF potentiation in CAMHB and Mg2+-supplemented CAMHB; assay type: cell-based; details: RIF alone
Outline: (§1)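 Checkerboard in CAMHB: the antibiotic or BL/BLI was twofold serially diluted on one axis and the adjuvant on the other. The inoculum was prepared as for MIC (0.5 McFarland, 1:50, about 5 × 10^5 cfu/mL) and plates ran at 37 °C overnight, with turbidity read at 595 nm. Each FIC is combination MIC over single-agent MIC, and FICI is their sum: ≤0.5 synergy, 0.5–4 additive, >4 antagonism. Runs were done at least twice.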

P. aeruginosa PA107092 = assay: Checkerboard assay with BLs; assay type: cell-based
P. aeruginosa PA109084 = assay: Checkerboard assay with BLs; assay type: cell-based
P. aeruginosa PA88949 = assay: Checkerboard assay with BLs; assay type: cell-based
P. aeruginosa PAO1 [4] = assay: Antimicrobial susceptibility assay; assay type: cell-based; details: Pseudomonas aeruginosa, PAO1, read-out: minimum inhibitory concentration (MIC)
Outline: (§2)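 Broth microdilution following CLSI guidance. An overnight culture was adjusted in saline to 0.5 McFarland, diluted 1:50 in CAMHB and inoculated at about 5 × 10^5 cfu/mL final. Agents were twofold serially diluted in CAMHB, mixed with equal volumes of inoculum and held at 37 °C overnight. MIC was the lowest concentration without visible turbidity, read at 595 nm. Runs were done at least twice and repeated if outside twofold agreement.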

E. coli ATCC 25922 = assay: Antimicrobial susceptibility assay; assay type: cell-based; details: Escherichia coli, ATCC25922, read-out: minimum inhibitory concentration (MIC)
Outline: as §2

P. aeruginosa PAO1 [5] = details: cited from earlier work
A. baumannii ATCC 17978 = assay: Antimicrobial susceptibility assay; assay type: cell-based; details: Acinetobacter baumannii, ATCC17978, read-out: minimum inhibitory concentration (MIC)
Outline: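 CLSI broth microdilution. Overnight culture adjusted in saline to 0.5 McFarland, then diluted 1:50 in cation-adjusted Mueller Hinton broth to about 5 × 10^5 cfu/mL final. Test compound twofold serially diluted in the same broth, mixed with an equal volume of inoculum, incubated at 37 °C overnight. MIC is the lowest concentration without visible turbidity (595 nm). Run at least twice; repeated if outside twofold agreement.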

P. aeruginosa PAO1 [6] = assay: Checkerboard assay, antibiotic potentiation; assay type: cell-based; details: PMBN (7 μM) vs 2c 8 μg/mL (2 μM)
Outline: as §1

P. aeruginosa PA108590 [7] = assay: Potentiation of BL/BLI; assay type: cell-based
Outline: as §1

P. aeruginosa PA86052 [8] = assay: Potentiation of BL/BLI; assay type: cell-based
Outline: as §1

P. aeruginosa PAO1 [9] = assay: Outer membrane permeabilization assay; assay type: cell-based; details: NPN 10 μM
Outline: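 PAO1 suspension (OD600 0.4–0.6) was incubated with NPN (10 μM final) in 5 mM HEPES, 5 mM glucose and 5 μM CCCP for 30 min at room temperature in the dark. Test compound was then added at varying concentrations, and fluorescence (ex 350 / em 420 nm) was recorded every 30 s.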

[10] = ATM/AVI in the presence of 8 μg/mL compound 3 (3.5 μM) or PMBN (7 μM)
[11] = ATM/AVI with 8 μg/mL compound 3 (3.5 μM) or PMBN (7 μM)
[12] = CAZ/AVI in the presence of 8 μg/mL compound 3 (3.5 μM) or PMBN (7 μM)
[13] = CAZ/AVI with 8 μg/mL compound 3 (3.5 μM) or PMBN (7 μM)
[14] = CTZ/TAZ in the presence of 8 μg/mL compound 3 (3.5 μM) or PMBN (7 μM)
[15] = CTZ/TAZ with 8 μg/mL compound 3 (3.5 μM) or PMBN (7 μM)
[16] = IMI/REL in the presence of 8 μg/mL compound 3 (3.5 μM) or PMBN (7 μM)
[17] = IMI/REL with 8 μg/mL compound 3 (3.5 μM) or PMBN (7 μM)
[18] = MER/VAB in the presence of 8 μg/mL compound 3 (3.5 μM) or PMBN (7 μM)
[19] = MER/VAB with 8 μg/mL compound 3 (3.5 μM) or PMBN (7 μM)

Compound: C[C@H]1[C@H](NC(=O)/C(=N\OC(C)(C)C(=O)O)c2csc(N)n2)C(=O)N1S(=O)(=O)O [ATM, aztreonam]
MICBL (P. aeruginosa PA108590 [1]; ATM alone): 32 µg/mL | MICBL (P. aeruginosa PA86052 [2]; ATM alone): 32 µg/mL

Compound: CC(C)(O/N=C(\C(=O)N[C@@H]1C(=O)N2C(C(=O)[O-])=C(C[n+]3ccccc3)CS[C@H]12)c1csc(N)n1)C(=O)O [CAZ, ceftazidime]
MICBL (P. aeruginosa PA107092; CAZ alone): 128 µg/mL | MICBL (P. aeruginosa PA108590 [1]; CAZ alone): 64 µg/mL | MICBL (P. aeruginosa PA86052 [2]; CAZ alone): 64 µg/mL

Compound: Cn1c(N)c(NC(=O)NCCN)c[n+]1CC1=C(C(=O)O)N2C(=O)[C@@H](NC(=O)/C(=N\OC(C)(C)C(=O)[O-])c3nsc(N)n3)[C@H]2SC1 [CTZ, ceftolozane]
MICBL (P. aeruginosa PA107092; CTZ alone): 4 µg/mL | MICBL (P. aeruginosa PA108590 [1]; CTZ alone): 8 µg/mL and 4 µg/mL | MICBL (P. aeruginosa PA109084; CTZ alone): 8 µg/mL and 4 µg/mL | MICBL (P. aeruginosa PA88949; CTZ alone): 4 µg/mL | MICBL (P. aeruginosa PA86052 [2]; CTZ alone): 8 µg/mL and 4 µg/mL

The next lines start with results.

MICRIF (P. aeruginosa PAO1 [3]; CAMHB): 32 µg/mL | MICRIF (P. aeruginosa PAO1 [3]; CAMHB with 20 mM Mg2+): 32 µg/mL
Compound: CO[C@H]1/C=C/O[C@@]2(C)Oc3c(C)c(O)c4c(O)c(c(/C=N/N5CCN(C)CC5)c(O)c4c3C2=O)NC(=O)/C(C)=C\C=C\[C@H](C)[C@H](O)[C@@H](C)[C@@H](O)[C@@H](C)[C@H](OC(C)=O)[C@@H]1C [RIF, rifampicin]

MIC (P. aeruginosa PAO1 [4]): 0.5 µg/mL (≈ 1.07 µM) | MIC (E. coli ATCC 25922): 2 µg/mL (≈ 4.28 µM) | MIC (A. baumannii ATCC 17978): 0.5 µg/mL (≈ 1.07 µM)
Compound: NC[C@H]1O[C@H](O[C@H]2[C@H](O)[C@@H](O[C@H]3O[C@H](CO)[C@@H](O)[C@H](N)[C@H]3O)[C@H](N)C[C@@H]2N)[C@H](N)C[C@@H]1O [TOB, tobramycin]
synergy with NOV, RIF, MIN, LEV, CAZ (P. aeruginosa PAO1 [5]): did not synergize

MICBL/BLI [MIC with 3 or PMBN] (P. aeruginosa PA108590 [7]; [10]): 2 µg/mL | MICBL/BLI [MIC with 3 or PMBN] (P. aeruginosa PA108590 [7]; [12]): 4 µg/mL | MICBL/BLI [MIC with 3 or PMBN] (P. aeruginosa PA108590 [7]; [14]): 2 µg/mL | MICBL/BLI [MIC with 3 or PMBN] (P. aeruginosa PA108590 [7]; [16]): 1 µg/mL | MICBL/BLI [MIC with 3 or PMBN] (P. aeruginosa PA108590 [7]; [18]): 4 [4] μg/mL | MICBL/BLI [MIC with 3 or PMBN] (P. aeruginosa PA86052 [8]; [10]): 0.0625 µg/mL | MICBL/BLI [MIC with 3 or PMBN] (P. aeruginosa PA86052 [8]; [12]): 0.25 µg/mL | MICBL/BLI [MIC with 3 or PMBN] (P. aeruginosa PA86052 [8]; [14]): 0.0625 µg/mL | MICBL/BLI [MIC with 3 or PMBN] (P. aeruginosa PA86052 [8]; [16]): 0.125 µg/mL | MICBL/BLI [MIC with 3 or PMBN] (P. aeruginosa PA86052 [8]; [18]): 0.0312 µg/mL | NPN fluorescence (OM permeabilization) (P. aeruginosa PAO1 [9]): increased fluorescence
Compound: polymyxin B nonapeptide [PMBN]
MIN potentiation relative to trimer 2c (P. aeruginosa PAO1 [6]): 4 fold | fold potentiation (P. aeruginosa PA108590 [7]; [11]): 16 fold | fold potentiation (P. aeruginosa PA108590 [7]; [13]): 32 fold | fold potentiation (P. aeruginosa PA108590 [7]; [15]): 2 fold | fold potentiation (P. aeruginosa PA108590 [7]; [17]): 32 fold | fold potentiation (P. aeruginosa PA108590 [7]; [19]): 1 fold | fold potentiation (P. aeruginosa PA86052 [8]; [11]): 1024 fold | fold potentiation (P. aeruginosa PA86052 [8]; [13]): 512 fold | fold potentiation (P. aeruginosa PA86052 [8]; [15]): 128 fold | fold potentiation (P. aeruginosa PA86052 [8]; [17]): 512 fold | fold potentiation (P. aeruginosa PA86052 [8]; [19]): 512 fold

MICBL (P. aeruginosa PA107092; MER alone): 32 µg/mL and 64 µg/mL | MICBL (P. aeruginosa PA108590 [1]; MER alone): 4 µg/mL and 8 µg/mL | MICBL (P. aeruginosa PA109084; MER alone): 16 µg/mL | MICBL (P. aeruginosa PA88949; MER alone): 16 µg/mL and 32 µg/mL | MICBL (P. aeruginosa PA86052 [2]; MER alone): 16 µg/mL
Compound: C[C@@H](O)[C@H]1C(=O)N2C(C(=O)O)=C(S[C@@H]3CN[C@H](C(=O)N(C)C)C3)[C@H](C)[C@H]12 [MER, meropenem]

MICBL (P. aeruginosa PA107092; IMI alone): 32 µg/mL | MICBL (P. aeruginosa PA108590 [1]; IMI alone): 32 µg/mL | MICBL (P. aeruginosa PA109084; IMI alone): 16 µg/mL | MICBL (P. aeruginosa PA88949; IMI alone): 64 µg/mL | MICBL (P. aeruginosa PA86052 [2]; IMI alone): 64 µg/mL and 32 µg/mL
Compound: C[C@@H](O)[C@H]1C(=O)N2C(C(=O)O)=C(SCCN=CN)C[C@H]12 [IMI, imipenem]

Source: publication PMC10433466 (ACS Omega, 2023)
